Test results from ChEMBL document CHEMBL1212827, “Unnatural amino acid side chains as S1, S1', and S2' probes yield cationic antimicrobial peptides with stability toward chymotryptic degradation” (J Med Chem, 2010).
In brackets after ≈: the same amount, converted by molar mass. Non-standard residues stand in square brackets, D forms with d. Residues, ends and D or L forms follow the SMILES beside them. *: point of attachment. Phe(4-guanidino) = N=C(N)Nc1ccc(C[C@H](N)C(=O)O)cc1; Bip = N[C@@H](Cc1ccc(-c2ccccc2)cc1)C(=O)O; Dip = N[C@H](C(=O)O)C(c1ccccc1)c1ccccc1; Phe(4-NH2) = Nc1ccc(C[C@H](N)C(=O)O)cc1; hArg = N=C(N)NCCCC[C@H](N)C(=O)O; Agp = N=C(N)NC[C@H](N)C(=O)O; NHPhenethyl = c1ccc(CCN*)cc1; Orn = NCCC[C@H](N)C(=O)O; NHBn = c1ccc(CN*)cc1

Legend:
Staphylococcus aureus [1] = assay: Antibacterial activity against methicillin-resistant Staphylococcus aureus ATCC 33591; type: functional
Staphylococcus aureus [2] = assay: Antibacterial activity against Staphylococcus aureus ATCC 25923; type: functional
[3] = Stability of the compound in 0.1 M NH4HCO3 buffer at pH 8.2 assessed as half life in presence of chymotrypsin; type: physicochemical; settings: for t1/2: isolated protein; for half-life: chymotrypsin in NH4HCO3 buffer
How it was run: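 Peptide 1 mg/mL stock; chymotrypsin 1 mg per 50 mL buffer; both diluted tenfold into 0.1 M NH4HCO3 pH 8.2 and incubated at 37 °C. Aliquots quenched with water/acetonitrile 60/40 containing 0.5% TFA and run on RP-HPLC. Half-life calculated from 214 nm peak areas over the first 5 h. Under 10% degradation at 24 h counted as stable. Enzyme-free samples at 0 and 24 h served as controls.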

Escherichia coli = assay: Antibacterial activity against Escherichia coli ATCC 25922; type: functional
[4] = Toxicity in human RBC assessed as hemolysis at 1 mM after 30 mins relative to control; type: cell-based, Erythrocyte; settings: red blood cells (RBC), read-out: Activity
How it was run: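 Fresh heparinized human erythrocytes, washed in normal saline. Peptides at 25–1000 μg/mL with 1% v/v final erythrocytes, 30 min at 37 °C with agitation. Supernatant OD read at 405 nm. Saline served as 0% and 1% Triton X as 100% hemolysis; percent lysis taken relative to their difference.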

[5] = Binding affinity to chymotrypsin by isothermal titration […]
How it was run: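 Isothermal titration calorimetry at 25 °C in 0.1 M NH4HCO3 pH 8.2. Peptide (2.1 mM in syringe) injected in 20 aliquots of 5 μL into stirred (150 rpm) chymotrypsin (0.1 mM), 400 s between injections. First injection point discarded. KD fitted from heats of interaction.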

SMILES	MIC (Staphylococcus aureus [1]) [µM]	MIC (Staphylococcus aureus [2]) [µM]	t1/2 [3]	Activity (Escherichia coli) [µM]	hemolysis at 0.5 h, 1000 µM [4] [%]	half-life [3] [h]	Kd [5] [µM]
N=C(N)NCCC[C@H](NC(=O)[C@@H](NC(=O)[C@@H](N)CCCNC(=N)N)C(c1ccccc1)c1ccccc1)C(=O)NCc1ccccc1 (H-Arg-[Dip]-Arg-NHBn)	10 (≈ 6.43 µg/mL)	25 (≈ 16.1 µg/mL)	Stable	>200	> 10		
N=C(N)NCCC[C@H](NC(=O)[C@@H](N)CCCNC(=N)N)C(=O)N[C@@H](Cc1c[nH]c2ccccc12)C(=O)NCc1ccccc1 (H-Arg-Arg-Trp-NHBn)	26 (≈ 15.7 µg/mL)	79 (≈ 47.9 µg/mL)		>200		7	
N=C(N)NCCC[C@H](N)C(=O)N[C@@H](Cc1c[nH]c2ccccc12)C(=O)N[C@@H](Cc1ccc(N)cc1)C(=O)NCc1ccccc1 (H-Arg-Trp-[Phe(4-NH2)]-NHBn)	79 (≈ 48.3 µg/mL)	157 (≈ 96 µg/mL)	Stable	>200	> 5		
NC(=O)[C@H](CCCN=C(N)N)NC(=O)[C@H](Cc1c[nH]c2ccccc12)NC(=O)[C@@H](N)CCCN=C(N)N (H-Arg-Trp-Arg-NH2)	> 200	> 200		>200	> 134	5	
N=C(N)NCCCC[C@H](NC(=O)[C@H](Cc1c[nH]c2ccccc12)NC(=O)[C@@H](N)CCCNC(=N)N)C(=O)NCc1ccccc1 (H-Arg-Trp-[hArg]-NHBn)	52 (≈ 32.2 µg/mL)	78 (≈ 48.3 µg/mL)		>200		1	
N=C(N)NCCC[C@H](N)C(=O)N[C@@H](Cc1c[nH]c2ccccc12)C(=O)N[C@@H](CCCN)C(=O)NCc1ccccc1 (H-Arg-Trp-[Orn]-NHBn)	55 (≈ 31 µg/mL)	110 (≈ 62 µg/mL)		>200	> 1	20	
N=C(N)NCCC[C@H](NC(=O)[C@H](Cc1c[nH]c2ccccc12)NC(=O)[C@@H](N)CCCNC(=N)N)C(=O)NCc1ccccc1 (H-Arg-Trp-Arg-NHBn)	132 (≈ 80 µg/mL)	79 (≈ 47.9 µg/mL)		>200	> 5	2	
N=C(N)NCCC[C@H](NC(=O)[C@H](Cc1c[nH]c2ccccc12)NC(=O)[C@@H](N)CCCNC(=N)N)C(=O)NCCc1ccccc1 (H-Arg-Trp-Arg-NHPhenethyl)	26 (≈ 16.1 µg/mL)	52 (≈ 32.2 µg/mL)		>200		0.5	
N=C(N)NCCC[C@H](NC(=O)[C@H](Cc1ccc(-c2ccccc2)cc1)NC(=O)[C@@H](N)CCCNC(=N)N)C(=O)NCc1ccccc1 (H-Arg-[Bip]-Arg-NHBn)	15 (≈ 9.64 µg/mL)	10 (≈ 6.43 µg/mL)	Stable	>200	> 5		18.4
N=C(N)NCCC[C@H](N)C(=O)N[C@@H](Cc1c[nH]c2ccccc12)C(=O)N[C@@H](Cc1ccc(NC(=N)N)cc1)C(=O)NCc1ccccc1 (H-Arg-Trp-[Phe(4-guanidino)]-NHBn)	10 (≈ 6.54 µg/mL)	50 (≈ 32.7 µg/mL)		>200		4	
N=C(N)NCCC[C@H](N)C(=O)N[C@@H](Cc1c[nH]c2ccccc12)C(=O)N[C@@H](CCCCN)C(=O)NCc1ccccc1 (H-Arg-Trp-Lys-NHBn)	54 (≈ 31.2 µg/mL)	163 (≈ 94.2 µg/mL)		>200		4	
N=C(N)NCCC[C@H](N)C(=O)N[C@@H](Cc1c[nH]c2ccccc12)C(=O)N[C@@H](CNC(=N)N)C(=O)NCc1ccccc1 (H-Arg-Trp-[Agp]-NHBn)	16 (≈ 9.24 µg/mL)	54 (≈ 31.2 µg/mL)	Stable	>200	> 2		61.1
N=C(N)NCCC[C@H](NC(=O)[C@H](Cc1ccccc1)NC(=O)[C@@H](N)CCCNC(=N)N)C(=O)NCc1ccccc1 (H-Arg-Phe-Arg-NHBn)	83 (≈ 47 µg/mL)	165 (≈ 93.5 µg/mL)		>200		3	
N=C(N)NCCC[C@H](N)C(=O)N[C@@H](Cc1ccc(NC(=N)N)cc1)C(=O)N[C@@H](Cc1c[nH]c2ccccc12)C(=O)NCc1ccccc1 (H-Arg-[Phe(4-guanidino)]-Trp-NHBn)	15 (≈ 9.81 µg/mL)	50 (≈ 32.7 µg/mL)	Stable	>200	> 2		
N=C(N)NCCC[C@H](N)C(=O)N[C@@H](Cc1ccc(N)cc1)C(=O)N[C@@H](Cc1c[nH]c2ccccc12)C(=O)NCc1ccccc1 (H-Arg-[Phe(4-NH2)]-Trp-NHBn)	79 (≈ 48.3 µg/mL)	157 (≈ 96 µg/mL)		>200		17	
